In one data set the test system is ER(+) Ishikawa cells. Description: Induction of alkaline phosphatase in Ishikawa cells. The data set is classed as cell-based, human.
The format of data set [1] is in vitro ADME, human. The conditions noted are these: four days.
The next data set relates to T47D/neo cells. Description: ERE activation, luciferase reporter in T47D/neo cells. It counts as cell-based, human. Conditions: read-out: EC50 ERE-luciferase activation, classical ER-dependent. Put shortly:
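T47D:A18/neo stable transfectants were grown in RPMI 1640 with 10% FBS and G418 (500 µg/mL), then held 3 days in phenol red-free, E2-depleted RPMI with G418. 8 × 10^6 cells were electroporated with ERE-tk-Luc (5 µg) plus pCMVβ β-gal (1 µg). The next day, test compound (10^-9–10^-7 mol/L), E2 (10^-9 mol/L) or ethanol vehicle was added for 18 h. Luciferase luminescence was normalized to β-gal.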

For a further data set, the system named is MCF-7 cells. Conditions: cited from earlier work.

Take `NC[C@H]1O[C@@H]2O[C@H]3[C@H](O)[C@@H](O)[C@@H](O[C@H]4[C@H](O)[C@@H](O)[C@@H](O[C@H]5[C@H](O)[C@@H](O)[C@@H](O[C@H]6[C@H](O)[C@@H](O)[C@@H](O[C@H]7[C@H](O)[C@@H](O)[C@@H](O[C@H]8[C@H](O)[C@@H](O)[C@@H](O[C@H]1[C@H](O)[C@H]2O)O[C@@H]8CN)O[C@@H]7CN)O[C@@H]6CN)O[C@@H]5CN)O[C@@H]4CN)O[C@@H]3CN` [ACD, Per-6-amino-6-deoxy-β-cyclodextrin]: in the data set on ER(+) Ishikawa cells, the “Estrogenic activity, result in words” value is “inactive”.

On to `[N-]=[N+]=NC[C@H]1O[C@@H]2O[C@H]3[C@H](O)[C@@H](O)[C@@H](O[C@H]4[C@H](O)[C@@H](O)[C@@H](O[C@H]5[C@H](O)[C@@H](O)[C@@H](O[C@H]6[C@H](O)[C@@H](O)[C@@H](O[C@H]7[C@H](O)[C@@H](O)[C@@H](O[C@H]8[C@H](O)[C@@H](O)[C@@H](O[C@H]1[C@H](O)[C@H]2O)O[C@@H]8CN=[N+]=[N-])O[C@@H]7CN=[N+]=[N-])O[C@@H]6CN=[N+]=[N-])O[C@@H]5C/N=[NH+]\[NH-])O[C@@H]4CN=[N+]=[N-])O[C@@H]3CN=[N+]=[N-]` [Compound 2, Per-6-azido-6-deoxy-β-cyclodextrin], for which the “Estrogenic activity, result in words” value in the data set with ER(+) Ishikawa cells is “inactive”.

As to “Per-6-(estradiol-17-(1H-1,2,3-triazol-4-yl))-6-deoxy-β-cyclodextrin [Compound 7EqCD]”, in data set [1] (7EqCD 10 nM, Ishikawa cells), the “Free EE2 in cell supernatant” value is reported as under 50 pM. Also, the “Free estrogen (EE2 or E2) in cell supernatant, result in words” value in data set [1] (Ishikawa cell culture) is recorded as “EE2 was not observed above detection limits”. Also, the 50% effective concentration (EC50) in the data set on T47D/neo cells is over 100 nM.

As for 17-beta estradiol [Compound E2], the “Potency of E2 relative to the E2–dendrimer conjugate” value in the data set on MCF-7 cells is on record as 3–4 orders of magnitude.

A word on the EC50: it is the midpoint of the concentration-response curve.

(Values after article PMC2906776 (Bioorganic & medicinal chemistry, 2009).)
